Measurements taken from ChEMBL document CHEMBL5649170, “Sustained microglial depletion with CSF1R inhibitor impairs parenchymal plaque development in an Alzheimer's disease model” (Nat Commun, 2019).
pIC50: −log10 of the molar value.

How the values were obtained:
[1] = Drug concentration in wildtype mouse plasma at 600 ppm administered as rodent chow starting from 1.5 months and measured after 5 months; type: ADME, cell-free; settings: route po, time 3.5 months
Method in brief: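 WT or 5xFAD mice were fed PLX3397 in AIN-76A chow at 600 ppm or 75 ppm from 1.5 to 5 months of age. Terminal brain and plasma drug concentrations were determined at study end.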

Aurora kinase C = Aurora kinase C (Homo sapiens, UniProt Q9UQB9); test: Inhibition of AURKC (unknown origin)
[2] = biological target: Tyrosine-protein kinase Blk (Homo sapiens, UniProt P51451); test: Inhibition of BLK (unknown origin)
Sequence of Tyrosine-protein kinase Blk (P51451 whole entry): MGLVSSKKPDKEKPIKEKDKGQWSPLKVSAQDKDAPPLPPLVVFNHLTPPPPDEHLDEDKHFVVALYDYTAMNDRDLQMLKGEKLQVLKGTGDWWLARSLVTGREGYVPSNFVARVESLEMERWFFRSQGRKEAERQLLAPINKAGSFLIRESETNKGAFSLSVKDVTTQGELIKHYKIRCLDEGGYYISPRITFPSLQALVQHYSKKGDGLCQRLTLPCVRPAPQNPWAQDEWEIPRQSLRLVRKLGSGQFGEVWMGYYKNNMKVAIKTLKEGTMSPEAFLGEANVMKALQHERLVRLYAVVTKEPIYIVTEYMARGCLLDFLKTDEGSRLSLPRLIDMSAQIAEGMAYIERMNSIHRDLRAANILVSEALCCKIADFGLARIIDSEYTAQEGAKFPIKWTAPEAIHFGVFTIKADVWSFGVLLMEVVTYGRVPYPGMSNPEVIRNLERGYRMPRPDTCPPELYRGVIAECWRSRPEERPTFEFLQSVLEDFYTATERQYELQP

[3] = biological target: Dual specificity tyrosine-phosphorylation-regulated kinase 4 (Homo sapiens, UniProt Q9NR20); test: Inhibition of DYRK4 (unknown origin)
Ephrin type-B receptor 3 = Ephrin type-B receptor 3 (Homo sapiens, UniProt P54753); test: Inhibition of EPHB3 (unknown origin)
[4] = biological target: Tyrosine-protein kinase Fyn (Homo sapiens, UniProt P06241); test: Inhibition of FYN (unknown origin)
Sequence of Tyrosine-protein kinase Fyn (P06241 whole entry): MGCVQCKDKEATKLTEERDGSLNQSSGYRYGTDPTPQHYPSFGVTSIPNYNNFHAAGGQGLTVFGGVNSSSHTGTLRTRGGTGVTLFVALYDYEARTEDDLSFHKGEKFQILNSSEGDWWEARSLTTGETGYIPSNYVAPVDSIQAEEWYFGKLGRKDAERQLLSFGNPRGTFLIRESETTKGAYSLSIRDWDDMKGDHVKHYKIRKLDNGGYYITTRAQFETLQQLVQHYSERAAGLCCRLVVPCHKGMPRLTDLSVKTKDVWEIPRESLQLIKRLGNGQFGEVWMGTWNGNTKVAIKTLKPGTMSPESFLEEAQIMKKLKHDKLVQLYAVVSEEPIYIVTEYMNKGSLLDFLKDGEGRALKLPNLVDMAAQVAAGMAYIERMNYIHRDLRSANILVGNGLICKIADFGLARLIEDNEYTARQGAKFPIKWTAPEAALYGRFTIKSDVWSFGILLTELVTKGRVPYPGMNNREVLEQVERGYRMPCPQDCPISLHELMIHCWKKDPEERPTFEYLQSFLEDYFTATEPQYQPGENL

Rhodopsin kinase GRK7 = Rhodopsin kinase GRK7 (Homo sapiens, UniProt Q8WTQ7); test: Inhibition of GRK7 (unknown origin)
Sequence of Rhodopsin kinase GRK7 (Q8WTQ7 whole entry): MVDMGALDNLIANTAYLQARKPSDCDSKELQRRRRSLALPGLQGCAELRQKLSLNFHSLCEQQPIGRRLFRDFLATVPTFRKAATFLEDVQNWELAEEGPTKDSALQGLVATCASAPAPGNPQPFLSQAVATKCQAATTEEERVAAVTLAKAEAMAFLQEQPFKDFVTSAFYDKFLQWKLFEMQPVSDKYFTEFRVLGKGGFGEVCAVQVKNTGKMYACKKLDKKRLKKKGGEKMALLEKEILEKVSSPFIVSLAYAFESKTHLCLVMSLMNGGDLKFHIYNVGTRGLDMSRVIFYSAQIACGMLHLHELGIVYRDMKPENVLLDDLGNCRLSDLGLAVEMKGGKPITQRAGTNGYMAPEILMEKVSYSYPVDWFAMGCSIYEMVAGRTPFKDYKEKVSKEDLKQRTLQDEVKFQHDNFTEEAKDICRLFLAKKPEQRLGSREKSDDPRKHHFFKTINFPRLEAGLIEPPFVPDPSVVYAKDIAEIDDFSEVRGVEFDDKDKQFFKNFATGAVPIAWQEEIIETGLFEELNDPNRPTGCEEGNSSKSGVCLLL

[5] = biological target: Mitogen-activated protein kinase kinase kinase kinase 4 (Homo sapiens, UniProt O95819); test: Inhibition of MAP4K4 (unknown origin)
[6] = biological target: Serine/threonine-protein kinase Nek1 (Homo sapiens, UniProt Q96PY6); test: Inhibition of NEK1 (unknown origin)
Sequence of Serine/threonine-protein kinase Nek1 (Q96PY6 whole entry): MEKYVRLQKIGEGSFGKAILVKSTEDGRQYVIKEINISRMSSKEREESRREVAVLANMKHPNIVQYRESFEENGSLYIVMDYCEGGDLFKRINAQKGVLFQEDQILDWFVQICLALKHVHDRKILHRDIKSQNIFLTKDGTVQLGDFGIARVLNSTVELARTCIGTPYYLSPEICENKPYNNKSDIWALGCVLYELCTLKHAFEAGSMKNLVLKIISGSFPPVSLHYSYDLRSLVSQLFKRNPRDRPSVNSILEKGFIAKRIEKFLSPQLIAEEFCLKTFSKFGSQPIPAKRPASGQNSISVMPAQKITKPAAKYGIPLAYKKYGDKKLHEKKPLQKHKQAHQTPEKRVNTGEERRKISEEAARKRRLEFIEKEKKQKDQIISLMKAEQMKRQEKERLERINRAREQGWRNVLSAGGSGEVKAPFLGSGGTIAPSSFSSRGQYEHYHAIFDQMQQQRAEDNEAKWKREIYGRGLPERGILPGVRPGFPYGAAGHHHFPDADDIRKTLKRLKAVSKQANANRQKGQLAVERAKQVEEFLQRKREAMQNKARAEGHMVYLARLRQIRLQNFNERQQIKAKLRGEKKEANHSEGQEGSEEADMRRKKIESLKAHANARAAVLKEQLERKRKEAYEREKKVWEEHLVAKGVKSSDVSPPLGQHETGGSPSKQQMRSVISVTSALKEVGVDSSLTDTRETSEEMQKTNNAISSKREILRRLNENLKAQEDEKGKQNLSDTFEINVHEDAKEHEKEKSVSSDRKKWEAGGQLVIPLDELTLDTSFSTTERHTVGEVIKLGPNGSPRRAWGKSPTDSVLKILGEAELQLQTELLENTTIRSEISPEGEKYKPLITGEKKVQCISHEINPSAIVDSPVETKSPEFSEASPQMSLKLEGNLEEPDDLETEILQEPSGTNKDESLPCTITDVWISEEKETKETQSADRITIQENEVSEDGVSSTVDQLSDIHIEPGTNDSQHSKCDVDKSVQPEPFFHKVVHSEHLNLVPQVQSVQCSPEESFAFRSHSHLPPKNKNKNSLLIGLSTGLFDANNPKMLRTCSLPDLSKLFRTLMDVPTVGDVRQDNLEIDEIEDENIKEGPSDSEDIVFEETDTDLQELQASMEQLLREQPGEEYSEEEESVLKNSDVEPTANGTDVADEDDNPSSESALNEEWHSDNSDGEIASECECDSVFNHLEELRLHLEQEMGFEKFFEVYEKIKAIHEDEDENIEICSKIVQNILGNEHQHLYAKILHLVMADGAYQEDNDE

[7] = biological target: BDNF/NT-3 growth factors receptor (Homo sapiens, UniProt Q16620); test: Inhibition of NTRK2 (unknown origin)
[8] = biological target: Protein kinase C epsilon type (Homo sapiens, UniProt Q02156); test: Inhibition of PRKCE (unknown origin)
Sequence of Protein kinase C epsilon type (Q02156 whole entry): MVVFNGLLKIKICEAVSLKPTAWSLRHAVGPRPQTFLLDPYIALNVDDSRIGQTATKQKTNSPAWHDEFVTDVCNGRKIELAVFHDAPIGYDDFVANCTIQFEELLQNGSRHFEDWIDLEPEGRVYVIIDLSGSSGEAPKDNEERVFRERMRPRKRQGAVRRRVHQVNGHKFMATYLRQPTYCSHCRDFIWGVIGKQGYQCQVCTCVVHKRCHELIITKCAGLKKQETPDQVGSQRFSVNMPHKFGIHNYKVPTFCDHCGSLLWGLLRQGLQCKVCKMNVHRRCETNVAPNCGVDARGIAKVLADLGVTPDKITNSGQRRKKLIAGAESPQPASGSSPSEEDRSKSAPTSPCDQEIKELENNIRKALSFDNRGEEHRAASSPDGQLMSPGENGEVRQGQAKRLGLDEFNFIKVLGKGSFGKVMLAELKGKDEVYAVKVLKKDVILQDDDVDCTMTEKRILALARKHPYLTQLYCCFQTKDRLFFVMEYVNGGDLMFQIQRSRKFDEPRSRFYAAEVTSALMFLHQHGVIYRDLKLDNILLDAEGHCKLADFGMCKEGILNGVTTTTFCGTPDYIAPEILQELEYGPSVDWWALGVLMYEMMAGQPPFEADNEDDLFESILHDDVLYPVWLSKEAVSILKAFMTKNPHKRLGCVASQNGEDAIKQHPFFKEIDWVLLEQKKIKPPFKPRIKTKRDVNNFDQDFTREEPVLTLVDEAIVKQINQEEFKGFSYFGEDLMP

[9] = biological target: Serine/threonine-protein kinase D2 (Homo sapiens, UniProt Q9BZL6); test: Inhibition of PRKD2 (unknown origin)
Sequence of Serine/threonine-protein kinase D2 (Q9BZL6 whole entry): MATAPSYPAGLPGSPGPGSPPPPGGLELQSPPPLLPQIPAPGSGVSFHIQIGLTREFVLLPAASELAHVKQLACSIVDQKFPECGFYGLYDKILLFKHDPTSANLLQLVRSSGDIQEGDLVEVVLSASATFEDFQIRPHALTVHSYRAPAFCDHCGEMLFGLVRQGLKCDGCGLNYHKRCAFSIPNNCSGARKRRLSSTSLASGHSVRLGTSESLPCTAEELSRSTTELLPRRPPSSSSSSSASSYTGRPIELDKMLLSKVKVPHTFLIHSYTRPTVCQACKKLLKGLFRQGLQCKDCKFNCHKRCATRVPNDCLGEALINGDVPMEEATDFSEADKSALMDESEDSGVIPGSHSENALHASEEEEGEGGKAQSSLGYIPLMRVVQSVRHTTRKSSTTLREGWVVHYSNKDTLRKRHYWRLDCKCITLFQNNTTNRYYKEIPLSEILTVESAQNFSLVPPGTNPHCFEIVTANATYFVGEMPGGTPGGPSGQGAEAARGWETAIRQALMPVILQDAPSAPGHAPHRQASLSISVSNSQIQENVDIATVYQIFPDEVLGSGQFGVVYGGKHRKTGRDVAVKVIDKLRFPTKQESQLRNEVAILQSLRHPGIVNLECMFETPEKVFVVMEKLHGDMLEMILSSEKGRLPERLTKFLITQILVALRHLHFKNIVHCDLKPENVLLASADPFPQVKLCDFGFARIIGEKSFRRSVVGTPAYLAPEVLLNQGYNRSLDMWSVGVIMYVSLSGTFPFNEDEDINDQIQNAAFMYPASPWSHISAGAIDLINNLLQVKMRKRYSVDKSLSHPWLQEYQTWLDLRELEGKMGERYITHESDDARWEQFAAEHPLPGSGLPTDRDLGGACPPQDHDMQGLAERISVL

[10] = biological target: Tyrosine-protein kinase Yes (Homo sapiens, UniProt P07947); test: Inhibition of YES1 (unknown origin)
Sequence of Tyrosine-protein kinase Yes (P07947 whole entry): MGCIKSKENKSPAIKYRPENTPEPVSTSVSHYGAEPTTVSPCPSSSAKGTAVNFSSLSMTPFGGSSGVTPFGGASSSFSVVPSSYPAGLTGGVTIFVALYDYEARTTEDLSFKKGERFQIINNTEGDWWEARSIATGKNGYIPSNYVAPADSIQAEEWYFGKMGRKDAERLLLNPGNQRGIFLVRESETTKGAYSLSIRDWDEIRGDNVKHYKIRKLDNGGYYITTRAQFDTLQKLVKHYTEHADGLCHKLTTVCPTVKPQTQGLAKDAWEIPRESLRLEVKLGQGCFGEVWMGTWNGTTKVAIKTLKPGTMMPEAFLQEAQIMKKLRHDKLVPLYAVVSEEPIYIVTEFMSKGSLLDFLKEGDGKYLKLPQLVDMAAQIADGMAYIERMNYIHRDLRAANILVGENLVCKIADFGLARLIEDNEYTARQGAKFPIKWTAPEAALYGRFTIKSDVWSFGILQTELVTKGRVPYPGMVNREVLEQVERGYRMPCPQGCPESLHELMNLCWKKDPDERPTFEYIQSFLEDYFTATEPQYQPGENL

[11] = AUC (0 to infinity) in mouse at 1.92 mg/kg, iv administered as single dose; type: ADME, organism-based; settings: in vivo
Mus musculus [12] = test: Antialzheimer activity in wildtype mouse assessed as number of Iba positive cells per FOV in somatosensory cortex at 1200 ppm administered as rodent chow starting from 1.5 months and measured after 7 months (reference value: 371 to 472); type: functional; settings: route po, time 5.5 months, 4015 h
[13] = Toxicity in wildtype mouse assessed as number of closed arm entries at 1200 ppm administered as rodent chow for 10 to 24 weeks by Elevated plus maze test (reference value: 11 to 33); settings: in vivo, po, time 10-24 weeks
[14] = biological target: T1, Macrophage colony-stimulating factor 1 receptor (Mus musculus) (UniProt P09581); test: In vivo inhibition of CSF1R in wildtype mouse assessed as number of GFAP positive cell per FOV in somatosensory cortex at 1200 ppm administered as rodent chow for 10 to 24 weeks by immunolabelling based confocal microscopic analysis (reference value: 4 to 34); type: functional; settings: route po, time 10-24 weeks
T1 sequence (whole entry): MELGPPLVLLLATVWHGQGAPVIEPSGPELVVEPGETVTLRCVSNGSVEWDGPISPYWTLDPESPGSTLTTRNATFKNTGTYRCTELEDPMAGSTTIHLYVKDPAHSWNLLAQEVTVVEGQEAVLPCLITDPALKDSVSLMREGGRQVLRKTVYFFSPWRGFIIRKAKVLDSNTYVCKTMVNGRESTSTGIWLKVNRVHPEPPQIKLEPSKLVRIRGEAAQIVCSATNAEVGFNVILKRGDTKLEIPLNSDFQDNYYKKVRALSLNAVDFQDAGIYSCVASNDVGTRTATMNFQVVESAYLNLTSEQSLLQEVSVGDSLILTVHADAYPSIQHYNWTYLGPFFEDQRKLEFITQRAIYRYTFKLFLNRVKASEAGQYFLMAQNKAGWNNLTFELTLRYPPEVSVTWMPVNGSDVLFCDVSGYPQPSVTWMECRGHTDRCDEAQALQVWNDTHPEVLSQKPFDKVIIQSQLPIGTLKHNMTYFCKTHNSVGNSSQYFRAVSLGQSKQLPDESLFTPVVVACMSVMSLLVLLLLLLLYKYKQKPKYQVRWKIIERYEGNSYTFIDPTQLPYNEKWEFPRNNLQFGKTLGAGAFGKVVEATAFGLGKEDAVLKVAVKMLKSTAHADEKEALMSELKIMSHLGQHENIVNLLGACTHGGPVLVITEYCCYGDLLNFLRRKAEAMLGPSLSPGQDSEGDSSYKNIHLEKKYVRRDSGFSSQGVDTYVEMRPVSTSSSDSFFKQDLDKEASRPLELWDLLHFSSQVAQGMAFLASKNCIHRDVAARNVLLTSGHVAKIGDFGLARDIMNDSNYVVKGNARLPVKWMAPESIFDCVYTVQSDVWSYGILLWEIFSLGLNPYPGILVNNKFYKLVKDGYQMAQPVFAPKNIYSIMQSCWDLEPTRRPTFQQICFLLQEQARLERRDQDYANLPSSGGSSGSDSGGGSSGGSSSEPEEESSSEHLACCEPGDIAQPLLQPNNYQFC

[15] = biological target: T1, Macrophage colony-stimulating factor 1 receptor (Mus musculus); test: In vivo inhibition of CSF1R in wildtype mouse assessed as iron reactivity by measuring hemosiderin intensity of prussian blue staining in […] cortex at 1200 ppm administered as rodent chow starting from 1.5 months and measured after 4 months by confocal microscopic analysis (reference value: 0.362 to 5.194 a.u.); type: functional; settings: route po, time 2.5 months
Method in brief: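 Wild-type or 5xFAD mice fed PLX5622 (1200 ppm) in AIN-76A chow from 1.5 months of age, examined in 4- and 7-month-old cohorts. Brain sections stained with a Prussian blue kit per kit instructions to detect iron deposits (microbleeds).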

Mus musculus [16] = test: Effect on APP processing pathway in wildtype mouse assessed as C99 protein signal intensity in cortex at 1200 ppm administered as rodent starting from 1.5 months and measured after 7 months (reference value: 8.282 to 87.456 %); type: functional; settings: route po, time 5.5 months, 4015 h
[17] = Effect on Cx3cr1 gene expression in wild type mouse cortex at 1200 ppm administered as rodent chow starting from 1.5 months and measured after 7 months by RNA-Seq analysis (reference value: 9.334 to 12.119); type: functional; settings: route po, time 5.5 months, 4015 h
[18] = Effect on Cst7 gene expression in wild type mouse hippocampus at 1200 ppm administered as rodent chow starting from 1.5 months and measured after 7 months by RNA-Seq analysis (reference value: 0.079 to 0.447 RPKM); type: functional; settings: route po, time 5.5 months, 4015 h
[19] = Effect on Ctsd gene expression in 5XFAD mouse cortex at 1200 ppm administered as rodent chow starting from 1.5 months and measured after 7 months by RNA-Seq analysis (reference value: 202.122 to 327.906 RPKM); type: functional; settings: route po, time 5.5 months, 4015 h
[20] = Effect on Ctsz gene expression in 5XFAD mouse cortex at 1200 ppm administered as rodent chow starting from 1.5 months and measured after 7 months by RNA-Seq analysis (reference value: 27.650 to 42.003 RPKM); type: functional; settings: route po, time 5.5 months, 4015 h
[21] = Prevention of St8sia5 gene downregulation in 5XFAD mouse hippocampus assessed as percent change in Reads Per kilo base per Million mapped reads at 1200 ppm administered as rodent chow starting from 1.5 months and measured after 7 months by RNA-Seq analysis (reference value: 42.024 to 86.833 %); type: functional; settings: route po, time 5.5 months, 4015 h

`FC(F)(F)c1ccc(CNc2ccc(Cc3c[nH]c4ncc(Cl)cc34)cn2)cn1` [PEXIDARTINIB] showed a concentration at 2555 h [1] of 139 µM.
Molecule `COc1ncc(F)cc1CNc1ccc(Cc2c[nH]c3ncc(C)cc23)c(F)n1` [PLX-5622] has a pIC50 (Aurora kinase C) of 6.00, a pIC50 [2] of less than 6.00 and a pIC50 [3] of less than 6.00. The pIC50 (Ephrin type-B receptor 3) was less than 6.00, the pIC50 [4] was less than 6.00 and the pIC50 (Rhodopsin kinase GRK7) was less than 6.00. The pIC50 [5] was less than 6.00, the pIC50 [6] was less than 6.00 and the pIC50 [7] was less than 6.00. The pIC50 [8] was less than 6.00, the pIC50 [9] was less than 6.00 and the pIC50 [10] was less than 6.00. For the same molecule, the AUC(0-inf) [11] was 15500 ng·h/mL, the Activity (Mus musculus [12]) was 1 and the Activity [13] was 14. The Activity [14] was 5, the Flu intensity [15] was 0.1 a.u and the Activity (Mus musculus [16]) was 21.073%. For the same molecule, the Activity [17] was 0 RPKM, the Activity [18] was 0 RPKM and the Activity [19] was 106.638 RPKM. For the same molecule, the Activity [20] was 13.681 RPKM and the Activity [21] was 74.641%.
